{"source": "ChEMBL document CHEMBL3751835", "about": "“Discovery of the imidazole-derived GPR40 agonist AM-3189” (Bioorg Med Chem Lett, 2016)", "key": {"[1]": {"target": "T1, Peroxisome proliferator-activated receptor gamma (Homo sapiens) (UniProt P37231)", "T1 sequence (whole entry)": "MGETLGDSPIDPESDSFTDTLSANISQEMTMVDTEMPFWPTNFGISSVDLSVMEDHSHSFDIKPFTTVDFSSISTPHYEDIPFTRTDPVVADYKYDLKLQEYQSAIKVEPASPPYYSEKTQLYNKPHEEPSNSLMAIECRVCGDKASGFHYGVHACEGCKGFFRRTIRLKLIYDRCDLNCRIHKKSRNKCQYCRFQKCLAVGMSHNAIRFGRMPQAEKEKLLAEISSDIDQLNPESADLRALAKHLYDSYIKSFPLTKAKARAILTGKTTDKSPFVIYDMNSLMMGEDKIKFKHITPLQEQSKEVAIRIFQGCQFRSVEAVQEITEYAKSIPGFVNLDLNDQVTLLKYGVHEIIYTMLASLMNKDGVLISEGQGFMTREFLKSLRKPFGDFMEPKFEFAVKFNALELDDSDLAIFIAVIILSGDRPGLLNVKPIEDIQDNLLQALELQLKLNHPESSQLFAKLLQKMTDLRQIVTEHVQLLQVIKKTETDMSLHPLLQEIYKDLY", "experiment": "Activity at PPARgamma (unknown origin) by cell based assay"}, "[2]": {"experiment": "Oral bioavailability in dog at 2 mg/kg", "assay_type": "ADME, organism-based, Canis lupus familiaris", "settings": "in vivo", "summary_of_the_method": "(§1)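 Oral doses given as a suspension in aqueous 1% Tween 80 in 1% methylcellulose; IV doses formulated in 10% N,N-dimethylacetamide, 10% ethanol, 30% propylene glycol, 50% sterile water. Animals per species: mouse n = 2 (plasma from two mice at each time point), rat n = 2, dog n = 3, cynomolgus monkey n = 3.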"}, "MDR1 [3]": {"test_system": "MDR1", "experiment": "Efflux ratio of permeability from basolateral to apical over apical basolateral side in MDCK cells expressing MDR1", "assay_type": "ADME, cell-based, Canis lupus familiaris", "settings": "dog"}, "[4]": {"target": "Free fatty acid receptor 1 (Macaca fascicularis, UniProt Q76JV1)", "sequence (Q76JV1 whole entry)": "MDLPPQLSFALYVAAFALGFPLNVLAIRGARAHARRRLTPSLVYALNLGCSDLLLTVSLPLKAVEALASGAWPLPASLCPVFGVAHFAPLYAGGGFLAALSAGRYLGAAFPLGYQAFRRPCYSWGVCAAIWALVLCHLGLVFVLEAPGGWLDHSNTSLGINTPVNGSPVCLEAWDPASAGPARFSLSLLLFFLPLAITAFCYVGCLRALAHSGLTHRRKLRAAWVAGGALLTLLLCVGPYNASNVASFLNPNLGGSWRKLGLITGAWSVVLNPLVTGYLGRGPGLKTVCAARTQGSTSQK", "experiment": "Agonist activity at cynomolgus monkey GPR40 in presence of 0.01% human serum albumin relative to AMG 837"}, "[5]": {"experiment": "Volume of distribution at steady state in dog at 0.5 mg/kg, iv", "assay_type": "ADME, organism-based, Canis lupus familiaris", "settings": "in vivo, read-out: Vdss", "summary_of_the_method": "as §1"}, "[6]": {"experiment": "Half life in dog at 0.5 mg/kg, iv", "assay_type": "ADME, organism-based, Canis lupus familiaris", "settings": "in vivo", "summary_of_the_method": "as §1"}, "[7]": {"experiment": "Half life in cynomolgus monkey at 0.5 mg/kg, iv", "assay_type": "ADME, organism-based, Macaca fascicularis", "settings": "in vivo", "summary_of_the_method": "as §1"}, "[8]": {"experiment": "Ratio of drug level in brain to plasma in rat at 5 mg/kg, po after 3 hrs", "assay_type": "ADME, organism-based"}, "[9]": {"experiment": "Cmax in cynomolgus monkey at 5 mg/kg, po", "assay_type": "ADME, organism-based, Macaca fascicularis", "set-up": "dose 5 mg/kg, route oral", "settings": "in vivo", "summary_of_the_method": "as §1"}, "[10]": {"experiment": "Half life in rat at 0.5 mg/kg, iv", "assay_type": "ADME, organism-based", "settings": "in vivo", "summary_of_the_method": "as §1"}, "[11]": {"target": "T2, Peroxisome proliferator-activated receptor delta (Homo sapiens) (UniProt Q03181)", "T2 sequence (whole entry)": "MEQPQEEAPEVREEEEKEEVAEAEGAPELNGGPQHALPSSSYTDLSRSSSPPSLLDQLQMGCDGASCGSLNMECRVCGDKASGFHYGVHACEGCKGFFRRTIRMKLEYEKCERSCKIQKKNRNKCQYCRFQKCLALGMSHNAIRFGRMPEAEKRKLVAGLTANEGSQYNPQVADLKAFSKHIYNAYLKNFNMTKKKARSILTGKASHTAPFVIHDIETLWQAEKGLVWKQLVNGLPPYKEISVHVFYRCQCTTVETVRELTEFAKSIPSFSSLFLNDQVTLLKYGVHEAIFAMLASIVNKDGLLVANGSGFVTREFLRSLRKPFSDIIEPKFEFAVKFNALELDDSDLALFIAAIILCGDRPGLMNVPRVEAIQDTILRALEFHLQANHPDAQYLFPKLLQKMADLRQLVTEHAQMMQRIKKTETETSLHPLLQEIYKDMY", "experiment": "Activity at PPARdelta (unknown origin) by cell based assay"}, "MDR1 [12]": {"test_system": "MDR1", "experiment": "Permeability across basolateral to apical side in MDCK cells expressing MDR1", "assay_type": "ADME, cell-based, Canis lupus familiaris", "settings": "dog, read-out: permeability"}, "[13]": {"target": "Free fatty acid receptor 1 (Homo sapiens, UniProt O14842)", "sequence (O14842 whole entry)": "as the sequence (Q76JV1 whole entry) above, with A10G, R31T, R36L, G83A, A88F, V143G, H211R, N250Y, S296G, T297K counted along it", "experiment": "Partial agonist activity at human GPR40 expressed in CHO cells measured over 20 secs interval by luminometric analysis in presence of 100% human serum", "assay_type": "cell-based", "summary_of_the_method": "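Aequorin chemiluminescence read-out of calcium flux in a CHO line stably transfected with human GPR40, giving EC50. Run in buffer containing 0.01% human serum albumin, or in 100% human serum to test activity with plasma proteins present.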"}, "Mus musculus [14]": {"test_system": "Mus musculus", "experiment": "Reduction of blood glucose AUC in human islet transplanted nude chimeric mouse at 1 and 10 mg/kg, po administered 1 hr prior to glucose challenge by OGTT", "assay_type": "functional, organism-based", "summary_of_the_method": "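Nude mice had their endogenous pancreatic β-cells ablated with streptozotocin and were rescued to euglycemia by human islets transplanted under the kidney capsule. Compound was dosed before a glucose challenge, and the glucose AUC was determined.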"}, "[15]": {"experiment": "Cmax in dog at 2 mg/kg, po", "assay_type": "ADME, organism-based, Canis lupus familiaris", "set-up": "dose 2 mg/kg, route oral", "settings": "in vivo", "summary_of_the_method": "as §1"}, "[16]": {"target": "Free fatty acid receptor 1 (Rattus norvegicus) (UniProt Q8K3T4)", "sequence (Q8K3T4 whole entry)": "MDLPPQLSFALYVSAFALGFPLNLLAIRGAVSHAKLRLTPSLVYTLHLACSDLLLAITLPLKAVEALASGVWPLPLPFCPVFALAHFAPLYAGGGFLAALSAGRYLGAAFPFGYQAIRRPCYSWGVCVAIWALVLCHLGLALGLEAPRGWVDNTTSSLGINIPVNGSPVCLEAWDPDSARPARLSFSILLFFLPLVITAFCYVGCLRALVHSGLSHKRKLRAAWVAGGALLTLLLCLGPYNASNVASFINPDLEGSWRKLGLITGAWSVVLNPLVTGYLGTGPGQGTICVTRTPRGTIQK", "experiment": "Agonist activity at rat GPR40 in presence of 0.01% human serum albumin relative to AMG 837"}, "[17]": {"experiment": "Volume of distribution at steady state in mouse at 1 mg/kg, iv", "assay_type": "ADME, organism-based", "settings": "in vivo, read-out: Vdss", "summary_of_the_method": "as §1"}, "[18]": {"test_system": "GPR40 (hamster, Mesocricetus auratus)", "experiment": "Agonist activity at hamster GPR40 in presence of 0.01% human serum albumin"}, "[19]": {"experiment": "Half life in mouse at 1 mg/kg, iv", "assay_type": "ADME, organism-based", "settings": "in vivo", "summary_of_the_method": "as §1"}, "[20]": {"experiment": "Agonist activity at dog GPR40 in presence of 0.01% human serum albumin", "set-up": "species or system Canis lupus familiaris"}, "[21]": {"experiment": "Cmax in rat at 2 mg/kg, po", "assay_type": "ADME, organism-based", "set-up": "dose 2 mg/kg, route oral", "settings": "in vivo", "summary_of_the_method": "as §1"}, "[22]": {"target": "Free fatty acid receptor 1 (Mus musculus) (UniProt Q76JU9)", "sequence (Q76JU9 whole entry)": "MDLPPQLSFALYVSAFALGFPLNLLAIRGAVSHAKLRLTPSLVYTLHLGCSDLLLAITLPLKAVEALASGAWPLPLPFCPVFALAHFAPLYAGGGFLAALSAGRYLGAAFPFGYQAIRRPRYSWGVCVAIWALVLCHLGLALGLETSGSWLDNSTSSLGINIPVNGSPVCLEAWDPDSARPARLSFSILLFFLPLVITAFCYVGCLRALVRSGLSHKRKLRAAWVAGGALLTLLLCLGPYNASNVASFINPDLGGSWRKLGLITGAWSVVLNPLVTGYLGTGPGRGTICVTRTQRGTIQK", "experiment": "Agonist activity at mouse GPR40 in presence of 0.01% human serum albumin"}, "[23]": {"target": "T3, Free fatty acid receptor 1 (Sus scrofa) (UniProt F1RM69)", "T3 sequence (whole entry)": "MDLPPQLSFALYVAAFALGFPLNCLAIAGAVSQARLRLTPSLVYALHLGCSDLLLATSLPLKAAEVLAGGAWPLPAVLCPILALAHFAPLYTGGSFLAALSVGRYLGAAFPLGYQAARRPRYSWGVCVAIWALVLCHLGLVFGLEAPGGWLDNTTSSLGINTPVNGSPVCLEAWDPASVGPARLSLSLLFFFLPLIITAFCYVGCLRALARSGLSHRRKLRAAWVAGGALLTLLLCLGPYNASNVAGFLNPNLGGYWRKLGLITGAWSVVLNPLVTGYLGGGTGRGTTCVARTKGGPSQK", "experiment": "Agonist activity at pig GPR40 in presence of 0.01% human serum albumin"}, "[24]": {"target": "Free fatty acid receptor 1 (Macaca fascicularis) (UniProt Q76JV1)", "sequence (Q76JV1 whole entry)": "as the sequence (Q76JV1 whole entry) above", "experiment": "Agonist activity at cynomolgus monkey GPR40 in presence of 0.01% human serum albumin relative to AMG 837 relative to AMG 837"}, "Mus musculus [25]": {"test_system": "Mus musculus", "experiment": "Reduction of blood glucose AUC in human GPR40 knock-in chimeric mouse at 30 mg/kg, po administered 1 hr prior to glucose challenge by OGTT", "assay_type": "functional, organism-based", "summary_of_the_method": "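Female human GPR40 knock-in mice, 28 weeks old, fasted 6 h, then dosed by oral gavage with compound formulated in 1% methylcellulose, 1% Tween-80. Glucose 2 g/kg was given by oral gavage 1 h after the drug. Blood glucose was read from tail-vein samples at several time points with a glucometer.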"}}, "note": "Active and inactive are the calls of the source. The rule behind the calls is not given here."}
{"smiles": "Cc1cc(Cl)ccc1-c1cccc(COc2ccc([C@H](CC(=O)O)c3nccn3C)cc2)c1", "values": [{"measurement": "Activity", "setting": "[1]", "value": "inactive"}, {"measurement": "bioavailability", "setting": "[2]", "value": 66, "unit": "%"}, {"measurement": "efflux ratio", "setting": "MDR1 [3]", "value": 22}, {"measurement": "EC50", "setting": "[4]", "value": 0.029, "unit": "µM"}, {"measurement": "Vd", "setting": "[5]", "value": 0.58, "unit": "L/kg"}, {"measurement": "half-life", "setting": "[6]", "value": 5.1, "unit": "h"}, {"measurement": "half-life", "setting": "[7]", "value": 7.6, "unit": "h"}, {"measurement": "Kp at 3 h", "setting": "[8]", "value": 0.04}, {"measurement": "Cmax", "setting": "[9]", "value": 1.19, "unit": "µM"}, {"measurement": "half-life", "setting": "[10]", "value": 1.6, "unit": "h"}, {"measurement": "Activity", "setting": "[11]", "value": "inactive"}, {"measurement": "Papp B→A", "setting": "MDR1 [12]", "value": 310, "unit": "nm/s"}, {"measurement": "EC50", "setting": "[13]", "value": 10, "unit": "µM"}, {"measurement": "Activity", "setting": "Mus musculus [14]", "value": "Active"}, {"measurement": "Cmax", "setting": "[15]", "value": 4.4, "unit": "µM"}, {"measurement": "Emax", "setting": "[16]", "value": 41, "unit": "%"}, {"measurement": "Vd", "setting": "[17]", "value": 0.78, "unit": "L/kg"}, {"measurement": "Activity", "setting": "[18]", "value": "inactive"}, {"measurement": "half-life", "setting": "[19]", "value": 1.5, "unit": "h"}, {"measurement": "EC50", "setting": "[20]", "value": 0.037, "unit": "µM"}, {"measurement": "Cmax", "setting": "[21]", "value": 0.77, "unit": "µM"}, {"measurement": "Activity", "setting": "[22]", "value": "inactive"}, {"measurement": "Activity", "setting": "[23]", "value": "inactive"}, {"measurement": "Emax", "setting": "[24]", "value": 96, "unit": "%"}, {"measurement": "Activity", "setting": "Mus musculus [25]", "value": "Active"}]}
